Assay outcomes (PubChem BioAssay)
Jurkat tox 60K – cytotoxic compounds reducing Jurkat cell viability. AID 463. Jurkat E6.1 viability, ATP luminescence, 48 h. 1.2% of 56,000 active. inhibition, % at 4 µM;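 active means inhibition above the mean inhibition of all tested compounds plus 3 SD, cut at about 28% in these data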
HUVEC prolif 384 – inhibitors of human endothelial cell proliferation. 1.1% of 86,000 active. viability, % at 10 µM (by protocol). HUVEC proliferation, CellTiter-Glo luminescence, 72 h; active compounds read low. AID 648;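 active means viability at or below 30%; inactive means viability above 30%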;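 further: 100% = median luminescence of DMSO-only cell control wells on each plate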
Fibroblast inh – blocks proliferation of human lung fibroblasts | LL 47 human lung fibroblast viability, ATP luminescence; active compounds read low | viability, % at 10 µM | 1.1% of 85,000 active | AID 719;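 active means viability at or below 50% in the single dose screen; inactive means viability above 50%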;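 further: compound exposure lasted 72 h before the ATP readout; 100% = median luminescence of untreated cell-only wells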
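material = human LL 47 lung fibroblast cells | dosing = compounds added from tenfold dosing solution, 0.1% DMSO final | timing = overnight cell rest, 72 h compound treatment at 37 °C | measured by = CellTiter-Glo luminescence measuring cellular ATP | evaluation = % viability versus median cells-only luminescence | control set = cell-only wells, no compound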
H69AR growth 86K – growth inhibitors of human H69AR lung tumor cells. H69AR lung tumor viability, ATP luminescence, 72 h; active compounds read low. 6% of 85,000 active. viability, % at 10 µM. AID 598;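 active means viability at or below 40%; inactive means viability above 40%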;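 further: multidrug resistant small cell line overexpressing MRP-1 efflux transporter; 100% = mean luminescence of untreated control wells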
PTK2B oligo ant – Pyk2 (human) oligomerization antagonism | z-score (the deposit names both 25 µM and 10 µM) | 0.83% of 99,000 active | AID 1347419 | Q293 cells, Pyk2 FERM NanoBiT luminescence; active compounds read low | Q14289;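 active means Z-score of -3 or lower, scaled per plate to the spread of control and sample wells; inactive means z-score above -3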;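 further: negative z-score means lost luminescence so less FERM oligomerization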
Target sequence (Q14289 whole entry, looked up): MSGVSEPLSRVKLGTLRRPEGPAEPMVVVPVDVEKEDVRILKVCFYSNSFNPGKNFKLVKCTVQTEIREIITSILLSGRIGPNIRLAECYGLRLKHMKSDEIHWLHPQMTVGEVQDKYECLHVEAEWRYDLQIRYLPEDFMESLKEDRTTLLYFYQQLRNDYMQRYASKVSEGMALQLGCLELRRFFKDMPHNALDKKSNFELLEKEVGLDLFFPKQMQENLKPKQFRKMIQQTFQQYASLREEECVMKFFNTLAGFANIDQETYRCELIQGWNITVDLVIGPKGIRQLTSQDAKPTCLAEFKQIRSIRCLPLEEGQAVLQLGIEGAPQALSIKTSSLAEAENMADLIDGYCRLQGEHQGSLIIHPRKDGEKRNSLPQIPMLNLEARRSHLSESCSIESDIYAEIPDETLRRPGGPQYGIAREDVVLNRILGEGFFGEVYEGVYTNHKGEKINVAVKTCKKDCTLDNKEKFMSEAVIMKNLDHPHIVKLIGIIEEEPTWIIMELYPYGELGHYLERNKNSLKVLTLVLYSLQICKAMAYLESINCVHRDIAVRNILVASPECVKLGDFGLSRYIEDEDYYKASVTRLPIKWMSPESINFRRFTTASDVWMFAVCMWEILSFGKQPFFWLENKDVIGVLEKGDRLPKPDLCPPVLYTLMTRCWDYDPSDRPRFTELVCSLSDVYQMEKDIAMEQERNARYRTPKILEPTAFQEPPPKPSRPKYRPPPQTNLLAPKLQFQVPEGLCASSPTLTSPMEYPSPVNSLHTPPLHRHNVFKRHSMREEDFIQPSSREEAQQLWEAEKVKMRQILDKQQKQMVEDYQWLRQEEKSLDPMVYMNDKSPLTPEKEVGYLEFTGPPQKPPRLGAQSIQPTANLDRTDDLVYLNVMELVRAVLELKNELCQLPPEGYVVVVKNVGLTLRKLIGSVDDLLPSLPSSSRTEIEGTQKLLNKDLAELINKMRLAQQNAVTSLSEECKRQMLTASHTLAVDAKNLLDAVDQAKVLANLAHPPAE
MT1-MMP txn act – MT1-MMP promoter transcription activation | AID 750 | 0.16% of 86,000 active | activation factor at 10 µM | HT1080 MT1-MMP promoter luciferase reporter, luminescence, overnight; active compounds read high;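 active means activation factor of at least 2 for MT1-MMP transcription at 10 µM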
Numbers without * were called inactive; nt = no result given. Rows were chosen to be rich in hits. Some 5.9% of all compounds tested hit in one or more screens of this group.

SMILES | Jurkat tox 60K | HUVEC prolif 384 | Fibroblast inh | H69AR growth 86K | PTK2B oligo ant | MT1-MMP txn act
COC(=O)c1ccccc1NC1CC(=O)N(c2c(C)cccc2C)C1=O (centres undefined) | nt | nt | nt | nt | 0.4 | nt
CC(C)C(=O)Nc1nc(-c2ccccc2)ns1 | nt | 98.8 | 110.1 | 96.0 | -0.58 | 2*
COC(=O)c1cc(OC)c(OC)cc1NC(=O)c1ccc(C)cc1 | nt | 68.3 | 94.0 | 16.2* | -1.05 | 1.2
O=S(=O)(c1ccc(Oc2ncnc3scc(-c4ccccc4)c23)cc1)N1CCOCC1 | 22.9 | 85.9 | 88.4 | 37.2* | -1.93 | 1.1
O=C(c1cc2ccccc2oc1=O)N1CCN(Cc2ccc3c(c2)OCO3)CC1 | -3.1 | 101.9 | 107.2 | 91.6 | 0.26 | 1
O=C(Cn1cc([N+](=O)[O-])cn1)Nc1ccn(Cc2c(F)c(F)c(F)c(F)c2F)n1 | nt | nt | nt | nt | -0.13 | nt
CCn1c(SCC(=O)N2CCC(C(N)=O)(N3CCCCC3)CC2)nc2ccccc2c1=O | -5.8 | 80.6 | 90.0 | 9.0* | -0.41 | 1.2
Cc1ccccc1Cn1nnc2c1C(=O)c1ccccc1C2=O | nt | 2.1* | 32.0* | 12.2* | -0.83 | 1.3
COc1cc2c3nnc(-c4ccc(F)cc4)c-3cn(Cc3ccccc3)c2cc1OC | nt | 1.8* | 2.7* | 1.5* | nt | nt
Cc1cc(C(=O)CN2C(=O)c3cccc(N)c3C2=O)c(C)n1Cc1cccs1 | nt | nt | nt | nt | 0.05 | nt
Cc1ccccc1OCC(O)Cn1nnc2ccccc21 (centres undefined) | nt | 110.5 | 111.6 | 108.2 | 0.19 | 2*
CC(Sc1nnc(-c2cccs2)n1Cc1ccccc1)C(=O)NCc1ccc2c(c1)OCO2 (centres undefined) | nt | 78.6 | 87.2 | 30.3* | -0.59 | 1.1
Cc1cccc(N2CCN(C(=O)C(Cc3ccccc3)n3cccc3)CC2)c1C (centres undefined) | nt | 94.0 | 93.0 | 22.7* | nt | nt
COc1ccc(OCc2ccc(C(=O)NN)cc2)cc1 | nt | nt | nt | nt | -0.42 | nt
Cc1ccccc1CN1C(=O)C(O)(CC(=O)c2ccncc2)c2ccccc21 (centres undefined) | 11.0 | 67.4 | 103.2 | 18.9* | 1.32 | 1
N#CC1=C(N)C(C#N)(C#N)C(c2cccnc2)C2CC(c3ccccc3)CC=C12 (centres undefined) | nt | 5.9* | 44.2* | 1.6* | -1.38 | 1.5
Cn1c(-c2ccccc2)cc2c3no[n+]([O-])c3ccc21 | 78.0* | 13.6* | 26.3* | 19.1* | -1.13 | 1.1
Oc1ccc(/C=N/Nc2nccnc2Cl)c(O)c1 | nt | nt | nt | nt | 0.52 | nt
CCCn1c(SCC(=O)Nc2ccc3c(c2)OCCO3)nnc1-c1ccco1 | -4.4 | nt | nt | nt | 0.36 | 0.9
CCOC(=O)c1c(C)oc2c1c1c(c3ccccc32)OCN(Cc2cccnc2)C1 | 3.3 | 75.9 | 85.2 | 11.7* | -0.89 | 1.9
Cn1c(C(=O)NCCc2c[nH]c3ccccc23)cc2sccc21 | 61.5* | 77.2 | 104.2 | 63.3 | nt | 1.6
c1ccc(CN2CCN(c3nc(-c4ccccn4)nc4ccccc34)CC2)cc1 | nt | 13.7* | 44.5* | 3.2* | 2.62 | 1.2
COc1ccc(CC(=O)N2CCN(c3ccccn3)CC2)cc1 | -4.4 | 96.4 | 91.2 | 82.4 | 0.58 | 1.2
CCOc1cc(C(=O)CSc2nnc(CNc3ccc(Cl)cc3)o2)ccc1NC(=O)CC | 6.1 | 1.7* | 64.1 | 0.2* | -0.2 | 1.2
Brc1ccc(-n2cc(-c3ccccc3)c3c(NN4CCOCC4)ncnc32)cc1 | nt | nt | nt | nt | -0.96 | nt
SMILES | Jurkat tox 60K | HUVEC prolif 384 | Fibroblast inh | H69AR growth 86K | PTK2B oligo ant | MT1-MMP txn act
COc1cccc2[nH]c3c(N4CCN(Cc5ccc6c(c5)OCO6)CC4)ncnc3c12 | 3.8 | 61.1 | 96.7 | 39.8* | nt | 1.1
O=C(NCc1ccco1)c1ccccc1NS(=O)(=O)c1ccc(Br)s1 | nt | 57.1 | 98.1 | 104.8 | -1.7 | 1.1
O=S(=O)(c1ccc(OCC(O)CN2CCc3ccccc3C2)cc1)N1CCOCC1 (centres undefined) | 2.7 | 87.3 | 90.1 | 81.7 | -0.43 | 1.1
CC1=C(C(=O)Nc2ccc(C)cn2)C(c2cnn(C)c2)C2=C(CCCC2=O)N1 (centres undefined) | nt | nt | nt | nt | 0.71 | nt
Cn1c(=O)[nH]c(=O)c2c1nc(N1CCC(Cc3ccccc3)CC1)n2Cc1ccccc1 | -4.3 | 59.0 | 100.8 | 19.6* | nt | 1.1
COc1ccc(N(CC(=O)Nc2ccc(S(=O)(=O)N3CCOCC3)cc2)S(=O)(=O)c2ccccc2)cc1 | nt | nt | nt | nt | -1.58 | nt
Cc1ccc(C(=O)NCC(=O)OCC(=O)c2c(N)n(C)c(=O)n(C)c2=O)s1 | 0.4 | 102.8 | 93.0 | 102.5 | 0.4 | 1.1
O=C1NCCCC2c3cc(O)c4ccccc4c3OC12N1CCCCC1 (centres undefined) | 19.7 | 3.4* | 105.7 | 19.9* | nt | 1
N#Cc1cc(N)ccc1Sc1ccc(Cl)cc1 | nt | nt | nt | nt | 0.31 | nt
Cc1nnc2sc(-c3ccc(NC(=O)c4cccnc4)cc3)nn12 | -11.2 | 98.7 | 102.7 | 10.1* | nt | 1.2
Cc1ccc2[nH]c3c(N4CCN(Cc5ccccc5)CC4)ncnc3c2c1 | nt | 13.6* | 77.3 | 71.0 | -1.83 | 1
Cc1c(CCC#N)c(N2CCN(C3CCCCC3)CC2)n2c(nc3ccccc32)c1C#N | nt | nt | nt | nt | nt | 1.1
Cc1ccc(NC(=O)c2ccc(-c3nn(C)c(=O)c4ccccc34)cc2)c(C)c1 | nt | 99.9 | 96.7 | 77.2 | 0.15 | 1
CCSc1nnc(NC(=O)C(CC)(C(F)(F)F)C(F)(F)F)s1 | nt | 73.4 | 94.6 | 35.6* | -2.31 | 0.9
Cc1noc(C)c1COC(=O)c1cccc(S(=O)(=O)N2CCCCCC2)c1 | 40.0* | 93.6 | 94.0 | 72.8 | 0.42 | 1
O=C(Cn1ncc2c1-c1ccccc1OC2)Nc1nc2ccccc2s1 | -2.5 | 73.1 | 93.9 | 72.9 | nt | 1
CCOc1ccc(S(=O)(=O)n2cnc3cc(C)c(C)cc32)cc1 | 62.8* | 85.3 | 100.5 | 91.3 | 0.88 | 1.2
CC(C)OC(=O)c1ccc(NC(=O)Cn2c(-c3nonc3N)nc3ccccc32)cc1 | nt | 60.9 | 91.7 | 54.7 | -4.2* | 1.1
O=C(CN(C1CCCCC1)C1CCCCC1)N1CCc2ccccc2C1 | nt | nt | nt | nt | -0.05 | nt
COC(=O)[C@@]1(Cc2ccc(OC)cc2)[C@H]2c3cc(C(=O)N(C)C)n(Cc4ccc(OC)c(OC)c4)c3C[C@H]2CN1C(=O)c1ccccc1 | nt | nt | nt | nt | nt | 1.2
CCc1cc2cc(C(=O)Nc3ccc(C)cc3)sc2s1 | nt | 114.7 | 105.2 | 93.1 | -0.25 | 1.6
O=c1[nH]c2cc3c(cc2cc1CN(Cc1ccccc1)Cc1nnnn1Cc1ccco1)OCCO3 | 4.5 | 69.3 | 92.6 | 45.0 | 1.11 | 1
CCN(CC)c1ccc(C(=O)n2cnc3ccccc32)cc1 | 31.4 | 75.2 | 87.6 | 21.4* | -0.66 | 1.7
Cc1cc(NC(=O)c2ccc(C)s2)n(-c2ccccc2)n1 | nt | nt | nt | nt | 0.46 | nt
Cc1cc(-c2nnc3n2N=C(c2ccc(-c4ccccc4)cc2)CS3)n[nH]1 | -1.3 | 28.2* | 60.1 | 3.9* | -3.4* | 1.1
COc1ccc(OC)c(NC(=O)CN(c2ccc(C)cc2)S(=O)(=O)c2c(C)noc2C)c1 | 1.0 | 91.2 | 93.8 | 74.3 | -1.6 | 1.3
